Measurements from ChEMBL document CHEMBL4190234, “Design, synthesis and anticancer activity of new monastrol analogues bearing 1,3,4-oxadiazole moiety” (Eur J Med Chem, 2017).

What was measured:
Format in all cases: functional
HL-60(TB) = experiment: Growth inhibition of human HL-60(TB) cells at 10 uM incubated for 48 hrs by sulforhodamine B assay relative to control; settings: HL-60, 48 h, read-out: GI
Procedure, shortened: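 Single dose of 10 µM in the NCI ~60-line panel. Cells grown in RPMI 1640 with 5% FBS and 2 mM L-glutamine, plated and pre-incubated 24 h, then exposed 48 h at 37°C under 5% CO2. Suspension cells fixed with TCA (16% final) and stained with sulforhodamine B, A515 read. Reported as percent growth versus untreated control and as GI%.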

K562 = experiment: Growth inhibition of human K562 cells at 10 uM incubated for 48 hrs by sulforhodamine B assay relative to control; settings: K562, 48 h, read-out: GI
Procedure, shortened: (§1)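 Single-dose screen at 10 μM final: cells in RPMI 1640, 5% FBS, 2 mM L-glutamine, plated 5,000–40,000/well, preincubated 24 h at 37°C, 5% CO2; drug 48 h; adherent cells fixed with 10% TCA, suspension cells with 16% TCA; SRB stain, absorbance 515 nm; percentage growth versus untreated control, with time-zero plates.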

MOLT-4 = experiment: Growth inhibition of human MOLT4 cells at 10 uM incubated for 48 hrs by sulforhodamine B assay relative to control; settings: MOLT-4, 48 h, read-out: GI; procedure, shortened: as §1
RPMI-8226 = experiment: Growth inhibition of human RPMI8226 cells at 10 uM incubated for 48 hrs by sulforhodamine B assay relative to control; settings: RPMI-8226, 48 h, read-out: GI; procedure, shortened: as §1
EKVX = experiment: Growth inhibition of human EKVX cells at 10 uM incubated for 48 hrs by sulforhodamine B assay relative to control; settings: read-out: GI; procedure, shortened: as §1
HOP-92 = experiment: Growth inhibition of human HOP92 cells at 10 uM incubated for 48 hrs by sulforhodamine B assay relative to control; settings: HOP-92, 48 h, read-out: GI; procedure, shortened: as §1
NCI-H23 = experiment: Growth inhibition of human NCI-H23 cells at 10 uM incubated for 48 hrs by sulforhodamine B assay relative to control; settings: NCI-H23, 48 h, read-out: GI; procedure, shortened: as §1
NCI-H322M = experiment: Growth inhibition of human NCI-H322M cells at 10 uM incubated for 48 hrs by sulforhodamine B assay relative to control; settings: read-out: GI; procedure, shortened: as §1
NCI-H460 = experiment: Growth inhibition of human NCI-H460 cells at 10 uM incubated for 48 hrs by sulforhodamine B assay relative to control; settings: NCI-H460, 48 h, read-out: GI; procedure, shortened: as §1
NCI-H522 = experiment: Growth inhibition of human NCI-H522 cells at 10 uM incubated for 48 hrs by sulforhodamine B assay relative to control; settings: NCI-H522, 48 h, read-out: GI; procedure, shortened: as §1
HCC 2998 = experiment: Growth inhibition of human HCC2998 cells at 10 uM incubated for 48 hrs by sulforhodamine B assay relative to control; settings: HCC 2998, 48 h, read-out: GI; procedure, shortened: as §1
HCT-15 = experiment: Growth inhibition of human HCT15 cells at 10 uM incubated for 48 hrs by sulforhodamine B assay relative to control; settings: HCT-15, 48 h, read-out: GI; procedure, shortened: as §1
KM12 = experiment: Growth inhibition of human KM12 cells at 10 uM incubated for 48 hrs by sulforhodamine B assay relative to control; settings: KM12, 48 h, read-out: GI; procedure, shortened: as §1
SF-268 = experiment: Growth inhibition of human SF268 cells at 10 uM incubated for 48 hrs by sulforhodamine B assay relative to control; settings: SF-268, 48 h, read-out: GI
Procedure, shortened: (§2)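 NCI single-dose screen: cells grown in RPMI 1640 with 5% FBS and 2 mM L-glutamine, plated at 5,000–40,000 cells/well and preincubated 24 h at 37 °C, 5% CO2. Compounds taken from DMSO stock and tested at final 10 µM for 48 h. Cells fixed with TCA, stained with 0.4% SRB, absorbance read at 515 nm. Percentage growth calculated against untreated controls; controls held DMSO at the same dilution.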

SF-539 = experiment: Growth inhibition of human SF539 cells at 10 uM incubated for 48 hrs by sulforhodamine B assay relative to control; settings: SF-539, 48 h, read-out: GI; procedure, shortened: as §2
SNB-75 = experiment: Growth inhibition of human SNB75 cells at 10 uM incubated for 48 hrs by sulforhodamine B assay relative to control; settings: SNB-75, 48 h, read-out: GI; procedure, shortened: as §2
LOX IMVI = experiment: Growth inhibition of human LOXIMVI cells at 10 uM incubated for 48 hrs by sulforhodamine B assay relative to control; settings: read-out: GI; procedure, shortened: as §1
M14 = experiment: Growth inhibition of human M14 cells at 10 uM incubated for 48 hrs by sulforhodamine B assay relative to control; settings: M14, 48 h, read-out: GI; procedure, shortened: as §1
SK-MEL-5 = experiment: Growth inhibition of human SK-MEL-5 cells at 10 uM incubated for 48 hrs by sulforhodamine B assay relative to control; settings: SK-MEL-5, 48 h, read-out: GI; procedure, shortened: as §2
OVCAR-3 = experiment: Growth inhibition of human OVCAR3 cells at 10 uM incubated for 48 hrs by sulforhodamine B assay relative to control; settings: OVCAR-3, 48 h, read-out: GI; procedure, shortened: as §1
OVCAR-4 = experiment: Growth inhibition of human OVCAR4 cells at 10 uM incubated for 48 hrs by sulforhodamine B assay relative to control; settings: OVCAR-4, 48 h, read-out: GI; procedure, shortened: as §1
OVCAR-5 = experiment: Growth inhibition of human OVCAR5 cells at 10 uM incubated for 48 hrs by sulforhodamine B assay relative to control; settings: OVCAR-5, 48 h, read-out: GI; procedure, shortened: as §1
NCI/ADR-RES = experiment: Growth inhibition of human NCI/ADR-RES cells at 10 uM incubated for 48 hrs by sulforhodamine B assay relative to control; settings: read-out: GI; procedure, shortened: as §1
SK-OV-3 = experiment: Growth inhibition of human SKOV3 cells at 10 uM incubated for 48 hrs by sulforhodamine B assay relative to control; settings: SK-OV-3, 48 h, read-out: GI; procedure, shortened: as §2
ACHN = experiment: Growth inhibition of human ACHN cells at 10 uM incubated for 48 hrs by sulforhodamine B assay relative to control; settings: read-out: GI; procedure, shortened: as §1
CAKI-1 = experiment: Growth inhibition of human Caki1 cells at 10 uM incubated for 48 hrs by sulforhodamine B assay relative to control; settings: CAKI-1, 48 h, read-out: GI; procedure, shortened: as §1
RXF 393 = experiment: Growth inhibition of human RXF393 cells at 10 uM incubated for 48 hrs by sulforhodamine B assay relative to control; settings: RXF 393, 48 h, read-out: GI; procedure, shortened: as §1
TK-10 = experiment: Growth inhibition of human TK10 cells at 10 uM incubated for 48 hrs by sulforhodamine B assay relative to control; settings: TK-10, 48 h, read-out: GI; procedure, shortened: as §2
UO-31 = experiment: Growth inhibition of human UO31 cells at 10 uM incubated for 48 hrs by sulforhodamine B assay relative to control; settings: UO-31, 48 h, read-out: GI; procedure, shortened: as §2
DU-145 = experiment: Growth inhibition of human DU145 cells at 10 uM incubated for 48 hrs by sulforhodamine B assay relative to control; settings: DU-145, 48 h, read-out: GI; procedure, shortened: as §1

Row | SMILES | inhibition of growth at 10 µM (HL-60(TB)) [%] | inhibition of growth at 10 µM (K562) [%] | inhibition of growth at 10 µM (MOLT-4) [%] | inhibition of growth at 10 µM (RPMI-8226) [%] | inhibition of growth at 10 µM (EKVX) [%] | inhibition of growth at 10 µM (HOP-92) [%] | inhibition of growth at 10 µM (NCI-H23) [%] | inhibition of growth at 10 µM (NCI-H322M) [%] | inhibition of growth at 10 µM (NCI-H460) [%] | inhibition of growth at 10 µM (NCI-H522) [%] | inhibition of growth at 10 µM (HCC 2998) [%] | inhibition of growth at 10 µM (HCT-15) [%] | inhibition of growth at 10 µM (KM12) [%] | inhibition of growth at 10 µM (SF-268) [%] | inhibition of growth at 10 µM (SF-539) [%] | inhibition of growth at 10 µM (SNB-75) [%] | inhibition of growth at 10 µM (LOX IMVI) [%] | inhibition of growth at 10 µM (M14) [%] | inhibition of growth at 10 µM (SK-MEL-5) [%] | inhibition of growth at 10 µM (OVCAR-3) [%] | further results
1 | CCOC(=O)C1=C(C)NC(SCc2nnc(-c3ccc(Cl)cc3)o2)=NC1c1ccc(OC)cc1 (stereo not given) | < 10 | < 10 | < 10 | 18.3 | < 10 | 17.6 | < 10 | < 10 | < 10 | < 10 | < 10 | < 10 | < 10 | < 10 | < 10 | 18.9 | < 10 | < 10 | < 10 | < 10 | inhibition of growth at 10 µM (OVCAR-4): < 10%; inhibition of growth at 10 µM (OVCAR-5): < 10%; inhibition of growth at 10 µM (NCI/ADR-RES): < 10%; inhibition of growth at 10 µM (SK-OV-3): < 10%; inhibition of growth at 10 µM (ACHN): < 10%; inhibition of growth at 10 µM (CAKI-1): 17.8%; inhibition of growth at 10 µM (RXF 393): < 10%; inhibition of growth at 10 µM (TK-10): < 10%; inhibition of growth at 10 µM (UO-31): 20.3%; inhibition of growth at 10 µM (DU-145): < 10%
2 | CCOC(=O)C1=C(C)NC(SCc2nnc(-c3ccc(Cl)cc3)o2)=NC1c1ccc(Br)cc1 (stereo not given) | 77.5 | 39.3 | 91.7 | 61.6 | 28.7 | 42.2 | 24.3 | 13.6 | 19.6 | 32.4 | < 10 | 34.9 | 24 | 13.3 | 11.3 | 32.3 | 25.1 | 26 | 48.6 | 22.5 | inhibition of growth at 10 µM (OVCAR-4): 30.4%; inhibition of growth at 10 µM (OVCAR-5): < 10%; inhibition of growth at 10 µM (NCI/ADR-RES): 32.5%; inhibition of growth at 10 µM (SK-OV-3): 18%; inhibition of growth at 10 µM (ACHN): 30.3%; inhibition of growth at 10 µM (CAKI-1): 32.8%; inhibition of growth at 10 µM (RXF 393): 25%; inhibition of growth at 10 µM (TK-10): 20.1%; inhibition of growth at 10 µM (UO-31): 47.6%; inhibition of growth at 10 µM (DU-145): 15.7%
3 | CCOC(=O)C1=C(C)NC(SCc2nnc(-c3ccc(Cl)cc3)o2)=NC1c1ccc(Cl)cc1 (stereo not given) | 78.6 | 44.2 | 93 | 64.2 | 19.9 | 35.9 | 21.2 | 17.7 | 21.1 | 31.1 | 20.1 | 32.4 | 30.3 | 14 | 12.3 | 26.3 | 23.1 | 30.7 | 59.1 | 29.2 | inhibition of growth at 10 µM (OVCAR-4): 30%; inhibition of growth at 10 µM (OVCAR-5): 10.4%; inhibition of growth at 10 µM (NCI/ADR-RES): 30.1%; inhibition of growth at 10 µM (SK-OV-3): 17.4%; inhibition of growth at 10 µM (ACHN): 35.9%; inhibition of growth at 10 µM (CAKI-1): 38.4%; inhibition of growth at 10 µM (RXF 393): 32.3%; inhibition of growth at 10 µM (TK-10): 22.5%; inhibition of growth at 10 µM (UO-31): 51.3%; inhibition of growth at 10 µM (DU-145): 12.8%
4 | CCOC(=O)C1=C(C)NC(SCc2nnc(-c3ccc(Cl)cc3)o2)=NC1c1ccc(F)cc1 (stereo not given) | 23.5 | 14.4 | 20.4 | 25.8 | < 10 | 27.8 | < 10 | < 10 | < 10 | 17.5 | < 10 | 15.8 | < 10 | < 10 | < 10 | < 10 | < 10 | < 10 | 12.5 | < 10 | inhibition of growth at 10 µM (OVCAR-4): < 10%; inhibition of growth at 10 µM (OVCAR-5): < 10%; inhibition of growth at 10 µM (NCI/ADR-RES): < 10%; inhibition of growth at 10 µM (SK-OV-3): < 10%; inhibition of growth at 10 µM (ACHN): < 10%; inhibition of growth at 10 µM (CAKI-1): 17.5%; inhibition of growth at 10 µM (RXF 393): < 10%; inhibition of growth at 10 µM (TK-10): 13.9%; inhibition of growth at 10 µM (UO-31): 22.2%; inhibition of growth at 10 µM (DU-145): < 10%
